Series [1] addresses T1, Stearoyl-CoA desaturase (Homo sapiens, UniProt O00767).
T1 sequence (O00767 whole entry): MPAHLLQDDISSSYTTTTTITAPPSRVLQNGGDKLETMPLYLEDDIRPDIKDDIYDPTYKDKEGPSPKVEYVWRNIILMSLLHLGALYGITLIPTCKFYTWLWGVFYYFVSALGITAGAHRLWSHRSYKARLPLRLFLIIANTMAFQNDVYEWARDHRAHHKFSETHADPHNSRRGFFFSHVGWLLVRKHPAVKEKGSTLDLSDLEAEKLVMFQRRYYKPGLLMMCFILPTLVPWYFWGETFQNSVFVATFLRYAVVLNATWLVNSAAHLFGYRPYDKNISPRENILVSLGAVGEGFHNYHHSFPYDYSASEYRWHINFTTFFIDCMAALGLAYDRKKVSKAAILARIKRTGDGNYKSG
The series is described as follows: Inhibition of SCD1 in HEK293A cell microsomes assessed as reduction in conversion of [14C]stearic acid to [14C]oleic acid after 30 mins. Further details: species or system HEK293-A, Microsome.

In a further series the target is T2, Acyl-CoA desaturase 1 (Mus musculus, UniProt P13516).
T2 sequence (P13516 whole entry): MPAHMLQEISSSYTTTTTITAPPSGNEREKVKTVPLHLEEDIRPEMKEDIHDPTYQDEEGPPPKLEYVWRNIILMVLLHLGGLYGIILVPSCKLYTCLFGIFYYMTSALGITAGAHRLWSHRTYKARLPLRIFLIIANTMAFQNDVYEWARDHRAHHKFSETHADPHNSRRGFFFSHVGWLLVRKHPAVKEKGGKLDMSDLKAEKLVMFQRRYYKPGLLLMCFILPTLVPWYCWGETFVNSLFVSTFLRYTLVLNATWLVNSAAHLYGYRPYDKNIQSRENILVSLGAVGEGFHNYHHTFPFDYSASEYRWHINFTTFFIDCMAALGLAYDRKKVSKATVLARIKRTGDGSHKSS
The series is described as follows: Inhibition of SCD1 in mouse microsome assessed as reduction in conversion of [14C]stearic acid to [14C]oleic acid after 30 mins. The format is microsomes.

Series [2] concerns the target T1, Stearoyl-CoA desaturase. The series is described as follows: Inhibition of human SCD1 expressed in HEK293A cells assessed as reduction in conversion of [14C]stearic acid to [14C]oleic acid after 30 mins. In kind it is cell-based, HEK293-A. The method in brief: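 293A cells stably expressing human SCD1 (G418-selected) grown to confluence in DMEM + 10% FBS. Cells preincubated with compound 30 min, then given 0.1 µCi [14C]stearate for 4 h. Lipids saponified in KOH, separated by AgNO3-TLC, and the [14C]oleate/[14C]stearate ratio used as activity. IC50 derived from this read-out.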

In the next series the test system is Mus musculus. The series is described as follows: Inhibition of liver SCD1 activity in po dosed db/db mouse assessed as reduction in conversion of [14C]stearic acid to [14C]oleic acid. In kind it is functional. To be noted: read-out: ID50 (the source's name). The essentials:
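Seven-week-old male db/db mice dosed by oral gavage 2 h before i.p. [14C]stearate (100 µCi/kg in saline with 2% BSA). Livers harvested 1 h later and homogenized in cold PBS. Saponified homogenate analyzed by AgNO3-TLC for the [14C]oleate/[14C]stearate ratio. ID50 is the dose giving 50% inhibition.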

Series [3] can be described thus: Aqueous solubility of the compound at acidic JP-1 solution of pH 1.2 by HPLC analysis. In kind it is physicochemical. The essentials:
(§1)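 Solubility measured in purchased aqueous acidic JP-1 (pH 1.2) or neutral JP-2 (pH 6.8) media. Samples analyzed by HPLC, with UV peak area compared to a calibration standard of 250 µM compound in CH3CN/water 1:1. Means of at least two experiments.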

A short description of series [4]: Aqueous solubility of the compound at neutral JP-2 solution of pH 6.8 by HPLC analysis. In kind it is physicochemical. The method in brief:
as §1

A short description of series [5]: Cmax in C57BL/6J mouse at 20 mg/kg, po up to 8 hrs. In kind it is ADME, organism-based. Further details: dose 20 mg/kg, route oral. The following applies: in vivo. The essentials: (§2)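 Oral gavage via intubation tube at 20 mg/kg in propylene glycol/Tween 4:1, n = 3 C57BL/6J mice. Plasma sampled up to 8 h after dosing. Values are arithmetic means of at least two experiments.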

A short description of series [6]: Tmax in C57BL/6J mouse at 20 mg/kg, po. In kind it is ADME, organism-based. Further details: dose 20 mg/kg, route oral. The following applies: in vivo. The essentials: as §2
A short description of series [7]: AUC (0 to 8 hrs) in C57BL/6J mouse at 20 mg/kg, po. In kind it is ADME, organism-based. To be noted: plasma. Further details: time < 8 hr, dose 20 mg/kg, route oral. The method in brief: as §2
Series [8] in a line: Half life in C57BL/6J mouse at 20 mg/kg, po. To be noted: in vivo. Further details: dose 20 mg/kg, route oral. The format is ADME, organism-based. The method in brief:
as §2

The target of series [9] is T1, Stearoyl-CoA desaturase. Description: Inhibition of human SCD1. The method in brief: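 Microsomes from 293A cells as the human SCD1 source, preincubated with compound for 10 min at room temperature. Reaction run 60 min at 37 °C in pH 7.4 phosphate buffer with ATP 1 mM, NADH 1.25 mM, CoA and [14C] stearate. Product saponified and separated on AgNO3-TLC. Activity is the [14C] oleate/stearate ratio. IC50 by linear regression; mean of ≥2 experiments.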

Converted amounts (≈) assume the structure as drawn.

As a reminder, the IC50 is the concentration that inhibits the measured activity by half. Usually solubility stands for how much of the substance goes into solution per volume. A low value points to little dissolved substance. The Cmax is the highest concentration seen after dosing. As a reminder, the Tmax is the time from dosing to the highest level. By AUC(0-t) is commonly meant exposure summed from dosing to a finite time, without extrapolation to infinity. The low end stands for less exposure, the high end for more exposure. The term half-life denotes the time in which the quantity being followed falls by half. Lower therefore signals fast loss.

As for `Clc1cccc2c1CCC1(CCN(c3ccc(-c4nnc(Cc5cccnc5)o4)nn3)CC1)O2`, the IC50 came to 0.06 nM on Stearoyl-CoA desaturase [1], 0.04 nM on Acyl-CoA desaturase 1 and 1 nM at Stearoyl-CoA desaturase [2]. Also, the ED50 in the series with Mus musculus is 1 mg/kg. The solubility in series [3] was above 50 µM; in series [4] it was below 0.5 µM. Further, the Cmax in series [5] was 690 ng/mL. In addition, the Tmax in series [6] is 48 min. In series [7], this molecule showed an area under the curve AUC(0-t) at 8 h of 1400 ng·h/mL. The same molecule gave a half-life in series [8] of 42 min.
Turning to `FC(F)(F)c1cccc2c1CCC1(CCN(c3ccc(-c4nnc(Cc5cccnc5)o4)nn3)CC1)O2`, the values for the IC50 against Stearoyl-CoA desaturase [9], on Stearoyl-CoA desaturase [1] and on Acyl-CoA desaturase 1 were 0.03 nM, 0.03 nM and 0.06 nM, respectively. For the same molecule, the ED50 with Mus musculus was found to be 0.4 mg/kg. For the same molecule, the solubility is 88 µM (≈ 44.7 µg/mL) in series [3] and below 0.5 µM in series [4].
Take `c1ccc(Cc2nnc(-c3ccc(N4CCC5(CCc6ccccc6O5)CC4)nn3)o2)nc1`: the concentration for half-maximal inhibition (IC50) at Stearoyl-CoA desaturase [1] was found to be 4 nM; on Acyl-CoA desaturase 1, 3 nM; on Stearoyl-CoA desaturase [2], 9 nM. In addition, in the series on Mus musculus, the ED50 amounted to 6 mg/kg.
For `c1cncc(Cc2nnc(-c3ccc(N4CCC5(CCc6ccccc6O5)CC4)nn3)o2)c1`, the concentration for half-maximal inhibition (IC50) on Stearoyl-CoA desaturase [1] came out at 1 nM; on Acyl-CoA desaturase 1, 2 nM; on Stearoyl-CoA desaturase [2] it was 4 nM. In addition, the ED50 in the series on Mus musculus came to 2 mg/kg. For the same molecule, the solubility in series [3] came to 92 µM (≈ 40.5 µg/mL); in series [4], 4.2 µM (≈ 1.85 µg/mL). Further, the peak concentration (Cmax) in [5] was found to be 1300 ng/mL. For the same molecule, the time of peak concentration (Tmax) in series [6] was found to be 60 min. The same molecule gave an AUC(0-t) at 8 h in [7] of 2400 ng·h/mL. The molecule also showed a half-life in series [8] of 48 min.

(Values after ChEMBL document CHEMBL1275283, “Synthesis and evaluation of novel stearoyl-CoA desaturase 1 inhibitors: 1'-{6-[5-(pyridin-3-ylmethyl)-1,3,4-oxadiazol-2-yl]pyridazin-3-yl}-3,4-dihydrospiro[chromene-2,4'-piperidine] analogs” (Eur J Med Chem, 2010).)
